Reference: ChEMBL document CHEMBL1126197, “Orally active beta-lactam inhibitors of human leukocyte elastase-1. Activity of 3,3-diethyl-2-azetidinones” (J Med Chem, 1992)

What was measured:
[1] = biological target: T1, Neutrophil elastase (Homo sapiens) (UniProt P08246); assay: elastase inhibitory activity, evaluated for second order rate constant (time-dependent inhibition)
T1 sequence (whole entry): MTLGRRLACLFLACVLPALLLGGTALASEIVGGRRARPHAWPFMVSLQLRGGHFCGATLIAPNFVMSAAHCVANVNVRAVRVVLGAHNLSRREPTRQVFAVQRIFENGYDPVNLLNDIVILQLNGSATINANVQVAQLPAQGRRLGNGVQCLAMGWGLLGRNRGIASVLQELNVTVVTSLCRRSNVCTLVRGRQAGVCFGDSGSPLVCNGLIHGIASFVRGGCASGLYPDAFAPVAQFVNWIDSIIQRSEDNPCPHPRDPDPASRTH
Summary of the method: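 HLE-catalyzed hydrolysis of MeO-Suc-Ala-Ala-Pro-Ala-pNA was followed while enzyme inactivation was monitored for 15 min. Second-order rate constants (kobs/I, M-1 s-1) were derived from this time-dependent inactivation.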

[2] = biological target: T1, Neutrophil elastase (Homo sapiens); assay: Percent inhibition in elastase-induced lung haemorrhage, when the compound is dosed orally at 30 mg/kg 30 min before challenge by HLE (Human leukocyte elastase); type: functional, organism-based; set-up: dose 30 mg/kg
Summary of the method: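 Anesthetized hamsters received the compound orally 30 min before intratracheal instillation of 50 units HLE. After 3 h, hemoglobin in the lung lavage was measured spectrophotometrically. Percent inhibition of hemorrhage was calculated for the drug-treated group against the vehicle-only group.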

| Structure (SMILES) | second order rate constant kobs/[I] [1] | inhibition [2] |
| --- | --- | --- |
| CCC1(CC)C(=O)N(C(=O)NCc2ccc(C)c(C)c2)C1Oc1ccc(C(=O)O)cc1 (configuration not stated) | 21000 M⁻¹ s⁻¹ | 52% |
| CCC1(CC)C(=O)N(C(=O)NCc2cccc3ccccc23)C1Oc1ccc(C(=O)O)cc1 (configuration not stated) | 8400 M⁻¹ s⁻¹ |  |
| CCC1(CC)C(=O)N(C(=O)NCc2ccccc2)C1Oc1ccc(CC(=O)O)cc1 (configuration not stated) | 3200 M⁻¹ s⁻¹ | 71% |
| CCC1(CC)C(=O)N(C(=O)NCc2ccc(O)cc2)C1Oc1ccc(C(=O)O)cc1 (configuration not stated) | 3000 M⁻¹ s⁻¹ |  |
| CCC1(CC)C(=O)N(C(=O)NCc2cccs2)C1Oc1ccc(C(=O)O)cc1 (configuration not stated) | 4900 M⁻¹ s⁻¹ | 52% |
| CCC1(CC)C(=O)N(C(=O)NCCCC(=O)c2ccccc2)C1Oc1ccc(C(=O)O)cc1 (configuration not stated) | 2000 M⁻¹ s⁻¹ | 0% |
| CCc1ccc(CNC(=O)N2C(=O)C(CC)(CC)C2Oc2ccc(C(=O)O)cc2)cc1 (configuration not stated) | 8200 M⁻¹ s⁻¹ | 46% |
| CCC1(CC)C(=O)N(C(=O)NCc2ccc(-c3ccccc3)cc2)C1Oc1ccc(C(=O)O)cc1 (configuration not stated) | 23200 M⁻¹ s⁻¹ | 24% |
| CCC1(CC)C(=O)N(C(=O)NCc2ccsc2)C1Oc1ccc(C(=O)O)cc1 (configuration not stated) | 1300 M⁻¹ s⁻¹ | 53% |
| CCC1(CC)C(=O)N(C(=O)NCc2ccccc2)C1Oc1ccc(C(=O)O)cc1 (configuration not stated) | 1500 M⁻¹ s⁻¹ | 56% |
| CCN(Cc1ccccc1)C(=O)N1C(=O)C(CC)(CC)C1Oc1ccc(C(=O)O)cc1 (configuration not stated) | 2300 M⁻¹ s⁻¹ | 34% |
| CCC1(CC)C(=O)N(C(=O)NCCCOc2ccccc2)C1Oc1ccc(C(=O)O)cc1 (configuration not stated) | 3500 M⁻¹ s⁻¹ | 40% |
| CCC1(CC)C(=O)N(C(=O)NCc2ccc(F)cc2)C1Oc1ccc(C(=O)O)cc1 (configuration not stated) | 2300 M⁻¹ s⁻¹ | 4% |
| CCC1(CC)C(=O)N(C(=O)NCc2ccc(OC)cc2)C1Oc1ccc(C(=O)O)cc1 (configuration not stated) | 5200 M⁻¹ s⁻¹ | 60% |
| CCCCCCCCCNC(=O)N1C(=O)C(CC)(CC)C1Oc1ccc(C(=O)O)cc1 (configuration not stated) | 8300 M⁻¹ s⁻¹ |  |
| CCCCNC(=O)N1C(=O)C(CC)(CC)C1Oc1ccc(C(=O)O)cc1 (configuration not stated) | 800 M⁻¹ s⁻¹ | 45% |
| CCC1(CC)C(=O)N(C(=O)NCCCCOc2ccccc2)C1Oc1ccc(C(=O)O)cc1 (configuration not stated) | 3400 M⁻¹ s⁻¹ | 30% |
| CCC1(CC)C(=O)N(C(=O)NCCCCCCc2ccccc2)C1Oc1ccc(C(=O)O)cc1 (configuration not stated) | 5000 M⁻¹ s⁻¹ | 14% |
| CCC1(CC)C(=O)N(C(=O)NCCCc2ccccc2)C1Oc1ccc(C(=O)O)cc1 (configuration not stated) | 4500 M⁻¹ s⁻¹ | 12% |
| CCC1(CC)C(=O)N(C(=O)NCc2ccc([N+](=O)[O-])cc2)C1Oc1ccc(C(=O)O)cc1 (configuration not stated) | 5100 M⁻¹ s⁻¹ | 22% |
| CCC1(CC)C(=O)N(C(=O)NCC2CCCCC2)C1Oc1ccc(C(=O)O)cc1 (configuration not stated) | 1400 M⁻¹ s⁻¹ | 0% |
| CCC1(CC)C(=O)N(C(=O)NCc2ccc(C(C)=O)cc2)C1Oc1ccc(C(=O)O)cc1 (configuration not stated) | 5900 M⁻¹ s⁻¹ | 37% |
| CCC1(CC)C(=O)N(C(=O)NCc2ccc(C(N)=O)cc2)C1Oc1ccc(C(=O)O)cc1 (configuration not stated) | 4300 M⁻¹ s⁻¹ | 10% |
| CCC1(CC)C(=O)N(C(=O)NCc2ccc(N)cc2)C1Oc1ccc(C(=O)O)cc1 (configuration not stated) | 1800 M⁻¹ s⁻¹ | 2% |

| Structure (SMILES) | second order rate constant kobs/[I] [1] | inhibition [2] |
| --- | --- | --- |
| CCC1(CC)C(=O)N(C(=O)NCc2ccccc2C)C1Oc1ccc(C(=O)O)cc1 (configuration not stated) | 700 M⁻¹ s⁻¹ | 33% |
| CCC1(CC)C(=O)N(C(=O)NCc2ccc(C)cc2C)C1Oc1ccc(C(=O)O)cc1 (configuration not stated) | 1500 M⁻¹ s⁻¹ | 45% |
| CCC1(CC)C(=O)N(C(=O)NCc2ccc(N(C)C)cc2)C1Oc1ccc(C(=O)O)cc1 (configuration not stated) | 10000 M⁻¹ s⁻¹ | 25% |
| CCC1(CC)C(=O)N(C(=O)NCc2ccc(OC)c(C)c2)C1Oc1ccc(C(=O)O)cc1 (configuration not stated) | 13100 M⁻¹ s⁻¹ | 64% |
| CCC1(CC)C(=O)N(C(=O)NCc2ccc(OCc3ccccc3)cc2)C1Oc1ccc(C(=O)O)cc1 (configuration not stated) | 12000 M⁻¹ s⁻¹ | -9% |
| CCC1(CC)C(=O)N(C(=O)NCCC(=O)c2ccccc2)C1Oc1ccc(C(=O)O)cc1 (configuration not stated) | 2100 M⁻¹ s⁻¹ | 8% |
| CCC1(CC)C(=O)N(C(=O)NCc2cc(C)cc(C)c2)C1Oc1ccc(C(=O)O)cc1 (configuration not stated) | 14700 M⁻¹ s⁻¹ | 69% |
| CCC1(CC)C(=O)N(C(=O)NCc2ccc(C(=O)O)cc2)C1Oc1ccc(C(=O)O)cc1 (configuration not stated) | 2200 M⁻¹ s⁻¹ | 25% |
| CCC1(CC)C(=O)N(C(=O)NCc2ccc(C)cc2)C1Oc1ccc(CC(=O)O)cc1 (configuration not stated) | 4500 M⁻¹ s⁻¹ | 72% |
| CCC1(CC)C(=O)N(C(=O)NCCCCCc2ccccc2)C1Oc1ccc(C(=O)O)cc1 (configuration not stated) | 4800 M⁻¹ s⁻¹ | 15% |
| CCC1(CC)C(=O)N(C(=O)NCc2ccc3ccccc3c2)C1Oc1ccc(C(=O)O)cc1 (configuration not stated) | 21300 M⁻¹ s⁻¹ | 37% |
| CCC1(CC)C(=O)N(C(=O)NCc2ccc(-c3ccccc3)cc2)C1Oc1ccc(CC(=O)O)cc1 (configuration not stated) | 29000 M⁻¹ s⁻¹ | 19% |
| CCC1(CC)C(=O)N(C(=O)NCc2ccc(C)cc2)C1Oc1ccc(C(=O)O)cc1 (configuration not stated) | 4000 M⁻¹ s⁻¹ | 86% |
| CCC1(CC)C(=O)N(C(=O)NCc2ccccc2O)C1Oc1ccc(C(=O)O)cc1 (configuration not stated) | 1500 M⁻¹ s⁻¹ | -2% |
| CCC1(CC)C(=O)N(C(=O)NCc2ccco2)C1Oc1ccc(C(=O)O)cc1 (configuration not stated) | 5200 M⁻¹ s⁻¹ | 58% |
| CCC1(CC)C(=O)N(C(=O)NCc2cccc(C)c2)C1Oc1ccc(C(=O)O)cc1 (configuration not stated) | 7000 M⁻¹ s⁻¹ | 47% |
| CCC1(CC)C(=O)N(C(=O)NCc2ccc3c(c2)OCO3)C1Oc1ccc(C(=O)O)cc1 (configuration not stated) | 5000 M⁻¹ s⁻¹ | 10% |
| CCC1(CC)C(=O)N(C(=O)NCc2ccc(C)c(OC)c2)C1Oc1ccc(C(=O)O)cc1 (configuration not stated) | 6500 M⁻¹ s⁻¹ | 76% |
| CCC1(CC)C(=O)N(C(=O)NCc2ccc(Cl)cc2)C1Oc1ccc(C(=O)O)cc1 (configuration not stated) | 3400 M⁻¹ s⁻¹ | 29% |
| CCC1(CC)C(=O)N(C(=O)NCc2ccccc2N)C1Oc1ccc(C(=O)O)cc1 (configuration not stated) | 1200 M⁻¹ s⁻¹ | 73% |
| CCC1(CC)C(=O)N(C(=O)NCCCC(O)c2ccccc2)C1Oc1ccc(C(=O)O)cc1 (configuration not stated) | 5100 M⁻¹ s⁻¹ |  |
| CCC1(CC)C(=O)N(C(=O)NCCc2ccccc2)C1Oc1ccc(C(=O)O)cc1 (configuration not stated) | 1300 M⁻¹ s⁻¹ | 33% |
| CCC1(CC)C(=O)N(C(=O)NCCCCc2ccccc2)C1Oc1ccc(C(=O)O)cc1 (configuration not stated) | 9200 M⁻¹ s⁻¹ | 35% |
| CCC1(CC)C(=O)N(C(=O)NCc2ccc(SC)cc2)C1Oc1ccc(C(=O)O)cc1 (configuration not stated) | 9400 M⁻¹ s⁻¹ | 28% |
